Results: ChEMBL document CHEMBL4316636, “Tetrandraxanthones A-I, Prenylated and Geranylated Xanthones from the Stem Bark of Garcinia tetrandra” (J Nat Prod, 2019)

Assays:
Type in all cases: functional, cell-based
[1] = system: HT-29; test: Cytotoxicity in human HT-29 cells incubated for 72 hrs by MTT assay; conditions: HT-29, 72 h
How it was run: (§1)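 MTT colorimetric read-out after 72 h incubation of tumour cells: Hep G2 hepatocellular carcinoma, HeLa S3 cervix adenocarcinoma, MCF-7 breast adenocarcinoma, HT-29 colon adenocarcinoma, and KB epidermoid carcinoma. IC50 is given as the mean ± SD of three experiments, with doxorubicin as the positive control. HeLa S3 and KB were screened first.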

[2] = system: KB; test: Cytotoxicity in human KB cells incubated for 72 hrs by MTT assay; how it was run: as §1
[3] = system: HepG2; test: Cytotoxicity in human HepG2 cells incubated for 72 hrs by MTT assay; conditions: HepG2, 72 h; how it was run: as §1
[4] = system: HeLa S3; test: Cytotoxicity in human HeLaS3 cells incubated for 72 hrs by MTT assay; conditions: HeLa S3, 72 h; how it was run: as §1
[5] = system: MCF7; test: Cytotoxicity in human MCF7 cells incubated for 72 hrs by MTT assay; conditions: MCF7, 72 h; how it was run: as §1

| Compound | IC50 [1] [µM] | IC50 [2] [µM] | IC50 [3] [µM] | IC50 [4] [µM] | IC50 [5] [µM] |
| --- | --- | --- | --- | --- | --- |
| COc1c(O)cc2oc3cc(O)cc(O)c3c(=O)c2c1C/C=C(\C)CCCC(C)(C)O [BUTYRAXANTHONE D] | > 10 | > 10 | > 10 | > 10 | > 10 |
| COc1c(O)cc2oc3cc(O)cc(O)c3c(=O)c2c1CCC(C)(O)CCC=C(C)C (stereo not given) | > 10 | > 10 | > 10 | > 10 | > 10 |
| COc1c(O)cc2oc3c(CC=C(C)C)c(O)cc(O)c3c(=O)c2c1C/C=C(\C)CCC=C(C)C | > 10 | 7.1 | > 10 | 9 | 7 |
| COc1c(O)cc2oc3c(C/C=C(\C)CCC=C(C)C)c(O)cc(O)c3c(=O)c2c1CC=C(C)C | > 10 | 4.9 | > 10 | 5.8 | 4.3 |
| COc1c(OC)c(OC)c2c(=O)c3c(O)c4c(cc3oc2c1OC)OC(C)(C)C=C4 | > 10 | > 10 | > 10 | > 10 | > 10 |
| COc1cccc2c1C(=O)c1c(O)c3c(c(O)c1C2=O)C[C@@](O)(C(=O)CO)C[C@@H]3O[C@H]1C[C@H](N)[C@H](O)[C@H](C)O1 [DOXORUBICIN] | 0.34 | 0.01 | 1.43 | 0.12 | 0.49 |
| COc1c(O)cc2oc3cc(O)c(CC=C(C)C)c(O)c3c(=O)c2c1CCC(C)(C)O [GARCINONE D] | > 10 | > 10 | > 10 | > 10 | > 10 |
| COc1c(O)cc2oc3c(CC=C(C)C)c(O)cc(O)c3c(=O)c2c1CCC(C)(O)CCC=C(C)C (stereo not given) | > 10 | 7.1 | > 10 | > 10 | 8.8 |
| O=c1c2ccc(O)c(O)c2oc2cc(O)cc(O)c12 | > 10 | > 10 | > 10 | > 10 | > 10 |
| COc1c(O)cc2oc3cc(O)cc(O)c3c(=O)c2c1CC=C(C)C | > 10 | > 10 | > 10 | > 10 | > 10 |
| COc1c(O)cc2oc3c4c(cc(O)c3c(=O)c2c1CC=C(C)C)OC(C)(CCC=C(C)C)C=C4 (stereo not given) | > 10 | > 10 | > 10 | > 10 | > 10 |
| O=c1c2cc(O)c(O)cc2oc2cc(O)cc(O)c12 | > 10 | > 10 | > 10 | > 10 | > 10 |
| COc1c(O)ccc2c(=O)c3c(O)c4c(cc3oc12)OC(C)(C)C=C4 | > 10 | > 10 | > 10 | > 10 | > 10 |
| COc1c(O)c(OC)c2oc3cc4c(c(O)c3c(=O)c2c1OC)C=CC(C)(C)O4 | > 10 | > 10 | > 10 | > 10 | > 10 |
| C=CC(C)(C)c1c(OC)c(CC=C(C)C)c(O)c2c(=O)c3ccc(O)c(O)c3oc12 [NIGROLINEAXANTHONE E] | > 10 | > 10 | > 10 | > 10 | > 10 |
| COc1c(O)cc2oc3cc(O)cc(O)c3c(=O)c2c1CC1=C(C)CCCC1(C)C | > 10 | > 10 | > 10 | > 10 | > 10 |

| Compound | IC50 [1] [µM] | IC50 [2] [µM] | IC50 [3] [µM] | IC50 [4] [µM] | IC50 [5] [µM] |
| --- | --- | --- | --- | --- | --- |
| COc1c(O)cc2oc3cc4c(c(O)c3c(=O)c2c1CCC(C)(C)O)CCC(C)(C)O4 | > 10 | > 10 | > 10 | > 10 | > 10 |
| COc1c(O)cc2oc3cc4c(c(O)c3c(=O)c2c1CC=C(C)C)CCC(C)(C)O4 | > 10 | > 10 | > 10 | > 10 | > 10 |
| COc1c(O)cc2oc3cc(O)cc(O)c3c(=O)c2c1C/C=C(\C)CCC=C(C)C [RUBRAXANTHONE] | > 10 | > 10 | > 10 | > 10 | > 10 |
| COc1c(O)cc2oc3c(C/C=C(\C)CCC=C(C)C)c(O)c(CC=C(C)C)c(O)c3c(=O)c2c1CC=C(C)C | > 10 | > 10 | > 10 | > 10 | > 10 |
| CC1(C)CCc2c(cc3oc4ccc(O)cc4c(=O)c3c2O)O1 | > 10 | > 10 | > 10 | > 10 | > 10 |
| COc1c(O)cc2oc3c(C/C=C(\C)CCC=C(C)C)c(O)cc(O)c3c(=O)c2c1CCC(C)(C)O | > 10 | > 10 | > 10 | > 10 | > 10 |
| O=c1c2cc(O)ccc2oc2cccc(O)c12 | > 10 | > 10 | > 10 | > 10 | > 10 |
| O=c1c2cc(O)ccc2oc2cc(O)cc(O)c12 | > 10 | > 10 | > 10 | > 10 | > 10 |
| COc1c(O)cc2oc3cc4c(c(O)c3c(=O)c2c1CC=C(C)C)C=CC(C)(C)O4 [MANGOSTANIN] | 1.6 | 1.7 | 3.4 | 1.9 | 1.9 |
| C=C1CCCC(C)(C)C1Cc1c(OC)c(O)cc2oc3cc(O)cc(O)c3c(=O)c12 (stereo not given) | > 10 | > 10 | > 10 | > 10 | > 10 |
| COc1c(O)cc2oc3cc(O)c(CC=C(C)C)c(O)c3c(=O)c2c1CC=C(C)C [MANGOSTIN] | > 10 | > 10 | > 10 | > 10 | > 10 |
| COc1c(O)cc2oc3cc(O)cc(O)c3c(=O)c2c1CCC1(C)CCCC(C)(C)O1 (stereo not given) | > 10 | > 10 | > 10 | > 10 | > 10 |
| COc1c(O)cc2oc3c(CC=C(C)C)c(O)cc(O)c3c(=O)c2c1CC=C(C)C | > 10 | > 10 | > 10 | > 10 | > 10 |
| C=CC(C)(C)c1c2c(c(O)c3c(=O)c4ccc(O)c(O)c4oc13)C=CC(C)(C)O2 [MACLURAXANTHONE] | > 10 | 7.4 | > 10 | 6.7 | > 10 |
| COc1c(O)cc2oc3c4c(cc(O)c3c(=O)c2c1C/C=C(\C)CCC=C(C)C)OC(C)(C)C=C4 | > 10 | > 10 | > 10 | > 10 | > 10 |
